Assay results reported in ChEMBL document CHEMBL1131564, “Potent and selective ligands for the dopamine transporter (DAT): structure-activity relationship studies of novel 4-[2-(diphenylmethoxy)ethyl]-1-(3-phenylpropyl)piperidine analogues” (J Med Chem, 1998).
pIC50: −log10 of the molar value.

Tests used:
[1] = molecular target: Sodium-dependent dopamine transporter (Rattus norvegicus, UniProt P23977); assay: Inhibitory activity against dopamine transporter (DAT) labeled with [3H]WIN-35428 in rat brain striatal membrane.; assay type: cell membranes
Sequence of Sodium-dependent dopamine transporter (P23977 whole entry): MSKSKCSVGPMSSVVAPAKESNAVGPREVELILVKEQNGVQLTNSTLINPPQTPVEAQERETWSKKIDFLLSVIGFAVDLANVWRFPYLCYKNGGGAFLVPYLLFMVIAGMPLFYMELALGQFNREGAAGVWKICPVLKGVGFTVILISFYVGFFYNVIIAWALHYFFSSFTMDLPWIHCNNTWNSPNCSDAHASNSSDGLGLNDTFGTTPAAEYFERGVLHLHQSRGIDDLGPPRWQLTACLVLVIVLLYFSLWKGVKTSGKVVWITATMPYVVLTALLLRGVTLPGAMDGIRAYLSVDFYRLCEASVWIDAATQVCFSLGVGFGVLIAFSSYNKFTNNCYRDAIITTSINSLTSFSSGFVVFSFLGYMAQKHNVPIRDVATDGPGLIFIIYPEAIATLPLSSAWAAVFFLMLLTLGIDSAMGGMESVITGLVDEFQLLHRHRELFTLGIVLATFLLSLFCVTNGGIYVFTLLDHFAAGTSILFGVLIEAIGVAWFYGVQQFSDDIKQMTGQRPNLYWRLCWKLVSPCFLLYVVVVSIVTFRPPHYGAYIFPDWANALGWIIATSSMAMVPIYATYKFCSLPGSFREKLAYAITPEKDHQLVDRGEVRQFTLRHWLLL

[2] = molecular target: Sodium-dependent serotonin transporter (Rattus norvegicus, UniProt P31652); assay: Inhibitory activity against serotonin transporter (SERT) labeled with [3H]-citalopram in rat brain striatal membrane.; assay type: cell membranes
Sequence of Sodium-dependent serotonin transporter (P31652 whole entry): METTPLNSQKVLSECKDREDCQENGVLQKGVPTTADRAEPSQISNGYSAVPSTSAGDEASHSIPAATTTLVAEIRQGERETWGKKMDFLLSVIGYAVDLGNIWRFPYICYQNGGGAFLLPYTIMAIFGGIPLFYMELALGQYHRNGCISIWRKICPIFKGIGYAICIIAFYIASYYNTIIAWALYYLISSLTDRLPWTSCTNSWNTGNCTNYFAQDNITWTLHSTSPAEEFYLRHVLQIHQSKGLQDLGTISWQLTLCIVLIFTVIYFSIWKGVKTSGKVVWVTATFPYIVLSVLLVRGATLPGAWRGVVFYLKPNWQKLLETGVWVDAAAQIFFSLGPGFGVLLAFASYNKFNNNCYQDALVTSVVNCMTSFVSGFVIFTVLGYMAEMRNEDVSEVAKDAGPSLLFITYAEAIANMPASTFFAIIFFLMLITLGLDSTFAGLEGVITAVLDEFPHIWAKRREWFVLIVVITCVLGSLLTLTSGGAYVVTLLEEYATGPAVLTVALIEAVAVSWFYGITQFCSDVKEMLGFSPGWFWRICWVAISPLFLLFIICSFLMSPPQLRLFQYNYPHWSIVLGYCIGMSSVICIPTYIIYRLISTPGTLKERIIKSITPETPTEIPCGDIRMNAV

[3] = tested on: Monoamine transporters; serotonin & dopamine; assay: Ratio between the IC50 values of SERT and DAT; assay type: protein assay
Outline: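 Selectivity ratio: SERT IC50 ([3H]citalopram) divided by DAT IC50 ([3H]WIN 35,428). Both IC50s come from binding in male Sprague–Dawley rat striatal membranes under identical conditions, each by nonlinear curve fitting of at least five concentrations, three independent experiments in triplicate.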

SMILES	pIC50 [1]	pIC50 [2]	Ratio [3]
Fc1ccc(C=CCN2CCC(CCOC(c3ccc(F)cc3)c3ccc(F)cc3)CC2)cc1	7.82	7.12	5
C(=Cc1cccs1)CN1CCC(CCOC(c2ccccc2)c2ccccc2)CC1	8.01	6.54	29.6
Fc1ccc(C=CCN2CCC(CCOC(c3ccccc3)c3ccccc3)CC2)cc1	7.97	6.69	19
c1ccc(C(OCCC2CCN(CCCc3cccnc3)CC2)c2ccccc2)cc1	7.52	6.71	6.5
C(=Cc1ccccc1)CN1CCC(CCOC(c2ccccc2)c2ccccc2)CC1	8.00	6.63	22.9
c1ccc(CCCN2CCC(CCOC(c3ccccc3)c3cccs3)CC2)cc1 (configuration not stated)	8.22	6.74	30
Fc1ccc(CCCN2CCC(CCOC(c3ccccc3)c3ccccc3)CC2)cc1	8.18	6.65	33.8
Fc1ccc(C(OCCC2CCN(CC=Cc3ccccc3)CC2)c2ccc(F)cc2)cc1	7.38	6.57	6.5
Fc1ccc(C(OCCC2CCN(CCCc3ccccc3)CC2)c2cccs2)cc1 (configuration not stated)	7.93	7.07	7.3
